Measurements taken from article PMC7016295 (Acta Pharmaceutica Sinica. B, 2019).

System: xenograft tumors of murine glioma GL261 cells
Experiment: GL261 xenograft tumor model
Type: in vivo, C57BL/6 mice
Outline: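 About 3 × 10⁶ GL261 cells implanted subcutaneously at the left scapula of male C57BL/6 mice (6–8 weeks). At 100–300 mm³, mice randomized (n = 7/group). Vehicle (0.5% methylcellulose) oral daily. TMZ 100 mg/kg oral every 2 days, alone or with 50 mg/kg. Endpoint: tumour weight; body weight; CD31 immunohistochemistry (1:200) on 4 μm paraffin sections.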

Compound: Cn1nnc2c(C(N)=O)ncn2c1=O [TMZ, temozolomide]
- body weight (GL261 xenograft mice, vs control (co-treatment vs TMZ group)): significantly decreased
- tumor inhibition rate (TMZ only, 100 mg/kg oral every 2 days): 34.15%
